Measurements from ChEMBL document CHEMBL1148779, “Synthesis and biological evaluation of imidazoquinoxalinones, imidazole analogues of pyrroloiminoquinone marine natural products” (J Med Chem, 2007).
Calls of active or inactive are those of the source. The rule behind the calls is not given here.

Assays:
Homo sapiens = species: Homo sapiens; assay: Inhibition of human recombinant topoisomerase 2
In short: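 Relaxation assay with recombinant human topoisomerase II (p170), 4 units, and 0.25 µg supercoiled pRYG DNA. Buffer: 50 mM Tris pH 8.0, 120 mM KCl, 10 mM MgCl2, 0.5 mM DTT, 0.5 mM ATP. Drug was added in varying amounts for 45 min at 37 °C. Reactions were stopped with SDS and proteinase K, then extracted with chloroform/isoamyl alcohol. Products were run on a 1% agarose gel and stained with ethidium bromide. Etoposide was the positive control.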

[1] = (§1) Growth inhibition of NCI60 cells; assay type: functional; settings: Homo sapiens; for TGI: read-out: Log TGI (converted)
BT-549 = assay: Growth inhibition of human BT549 cells; assay type: functional
MDA-MB-231 = assay: Growth inhibition of human MDA-MB-231 cells; assay type: functional
MDA-MB-435 = assay: Growth inhibition of human MDA-MB-435 cells; assay type: functional
MDA-N = assay: Growth inhibition of human MDA-N cells; assay type: functional
NCI60 = assay: as §1; assay type: functional; settings: Homo sapiens
HCT-116 = assay: Inhibition of human HCT116 cells; assay type: functional, cell-based
In short: (§2)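 MTT assay. HCT-116 cells were grown in McCoy's 5a with 10% FBS and 2 mM L-glutamine. A-431 cells were grown in DMEM with 10% FBS and 4 mM L-glutamine. Cells were plated at 10 000/well and dosed after 24 h. HCT-116 was tested at 0.3–100 µM and A-431 at 0.1–100 µM, for 48 h at 37 °C. MTT (final 0.3 mg/mL) was added for 3 h and formazan dissolved in DMSO. A570 was read and % cytotoxicity taken versus untreated control. Makaluvamine C at 10 µM was the positive control.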

A-431 = assay: Inhibition of human A431 cells; assay type: functional, cell-based; in short: as §2
[2] = Toxicity in mouse at 400 mg/kg, ip; assay type: organism-based; design: dose 400 mg/kg, route intraperitoneal; settings: in vivo
In short: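 Acute toxicity in mice: the drug was formulated so that 400 mg/kg IP was given in 1 mL. Single IP doses of 400, 200 and 100 mg/kg were given (1, 0.5, 0.25 mL/mouse), using the body weight and strain planned for the hollow fiber assay. Mice were followed for 14 days for morbidity (body weight loss) and mortality. If mice died, the dose was halved serially in single mice until a tolerated dose was reached.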

Row | Structure (SMILES) | GI50 [1] [µM] | LC50 [1] [µM] | TGI [1] [µM] | other results
1 | COc1cc([C@@H]2c3cc4c(cc3[C@@H](O[C@@H]3O[C@@H]5CO[C@@H](C)O[C@H]5[C@H](O)[C@H]3O)[C@H]3COC(=O)[C@H]23)OCO4)cc(OC)c1O | – | – | – | Activity (Homo sapiens): Active
2 | O=C1C(NCCc2ccc(O)cc2)=CC2=NCCn3cnc1c32 | 2.51 | 40.7 | 14.1 | –
3 | O=C1C(NCCO)=CC2=NCCn3cnc1c32 | 1.1 | 20 | 4.27 | –
4 | CC(=O)NC1=C(C)C(=O)c2nc(C)n3c2C1=NCC3 | 52.5 | – | 81.3 | GI50 (BT-549): < 0.01 µM; GI50 (MDA-MB-231): 12.9 µM; GI50 (MDA-MB-435): 19.1 µM; GI50 (MDA-N): 18.6 µM; Activity (NCI60): inactive
5 | O=C1C(NCCc2ccccc2)=CC2=NCCn3cnc1c32 | 0.166 | 5.5 | 1.07 | –
6 | CC(=O)NC1=C(C)C(=O)c2nc(COC(C)=O)n3c2C1=NCC3 | – | – | – | Activity (NCI60): inactive
7 | CC(=O)NC1=C(C)C(=O)c2ncn3c2C1=NCC3 | 46.8 | – | – | Activity (NCI60): inactive
8 | O=C1C(NCCc2c[nH]c3ccccc23)=CC2=NCCn3cnc1c32 | 0.234 | 6.76 | 0.871 | Activity (Homo sapiens): Active
9 | COCc1nc2c3n1CCN=C3C=C(N)C2=O | – | – | – | IC50 (HCT-116): 3 µM; IC50 (A-431): 3 µM
10 | O=C1C(NCc2ccccc2)=CC2=NCCn3cnc1c32 | 0.617 | 14.8 | 2.82 | MTD [2]: 12.5 mg/kg
11 | NC1=CC2=NCCn3cnc(c32)C1=O | 4.57 | 35.5 | 12.3 | –
